NR2E3 ag-1: activates human photoreceptor nuclear receptor NR2E3. 0.12% of 320,000 active. GST-NR2E3/biotin-RetCOR TR-FRET, 1536-well. AID 2300. inhibition of corepressor binding, % at 4.78 µM. Q9Y5X4;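 active means percent inhibition above the cutoff of mean plus 3 SD of all tested compounds, set per screening campaign, cut at about 20% in these data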;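 further: 0% = DMSO wells and 100% = biotin wells as full block of FRET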
Target sequence (Q9Y5X4 whole entry, looked up): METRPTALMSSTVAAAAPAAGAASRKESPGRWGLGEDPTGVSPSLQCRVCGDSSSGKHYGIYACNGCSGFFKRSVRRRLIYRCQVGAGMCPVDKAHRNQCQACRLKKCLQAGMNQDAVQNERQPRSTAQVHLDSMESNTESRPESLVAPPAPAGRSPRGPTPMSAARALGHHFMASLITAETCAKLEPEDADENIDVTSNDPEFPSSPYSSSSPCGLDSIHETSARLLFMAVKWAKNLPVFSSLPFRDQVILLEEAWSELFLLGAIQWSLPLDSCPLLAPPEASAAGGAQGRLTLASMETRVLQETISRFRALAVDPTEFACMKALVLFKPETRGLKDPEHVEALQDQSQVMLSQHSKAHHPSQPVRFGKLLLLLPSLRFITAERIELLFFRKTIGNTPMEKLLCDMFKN
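Material – GST-tagged NR2E3 plus biotinylated RetCOR corepressor · Quantity – NR2E3 fusion 1.35 nM · Times – 5 h incubation at 4 °C · Medium – pH 7.5 Tris-based buffer · Technique – TR-FRET, Eu(K)-anti-GST donor, streptavidin-D2 acceptor, ex 340, em 617/671 nm · Benchmarks – high control biotin, low control 0.6% DMSO · Format – 1536-well plates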
DAX1 inh-1: NR0B1 (DAX1) inhibition. HEK293 Gal4-DAX1 luciferase reporter, luminescence. AID 504766. 0.99% of 340,000 active. inhibition, % at 6.75 µM;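 active means inhibition above the mean over all tested compounds plus 3 SD, cut at about 4.2% in these data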;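 further: 0% = DAX1-transfected cells with DMSO and 100% = empty-vector control cells with DMSO; inhibition shows as a rise in luminescence from relieved DAX1 repression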
Target sequence (P51843 207-470 limits assumed): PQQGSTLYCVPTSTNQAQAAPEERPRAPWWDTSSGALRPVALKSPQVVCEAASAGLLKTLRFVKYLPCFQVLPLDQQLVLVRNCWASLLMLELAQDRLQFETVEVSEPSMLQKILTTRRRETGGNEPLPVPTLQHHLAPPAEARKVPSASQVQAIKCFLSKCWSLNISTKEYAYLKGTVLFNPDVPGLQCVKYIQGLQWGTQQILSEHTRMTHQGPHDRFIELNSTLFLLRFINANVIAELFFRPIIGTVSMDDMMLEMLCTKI
NR2E3 ag-2: activates human NR2E3 receptor | 0.35% of 360,000 active | AID 602229 | inhibition of corepressor binding, % at 3.98 µM | CHO-S Gal4-NCOR/VP16-NR2E3 two-hybrid, luciferase;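 active means inhibition above the mean of all tested compounds plus 3 SD, cut at about 70% in these data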;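 further: 0% = DMSO with NR2E3 transfected cells and 100% = cells lacking NR2E3 construct; higher means lower luciferase signal from less NR2E3 corepressor binding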
SMARCA2 act: activators of SMARCA2 function; MG213 cells, MMTV-luciferase reporter, dexamethasone, overnight; activation, % at 9.1 µM; 1% of 370,000 active; in the data active means activation above about 7.8%;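 further: 0% = vehicle wells and 100% = reference activator wells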
DAX1 inh-2: inhibitors of DAX1 repression of SF-1 activated StAR promoter | inhibition, % at 6.8 µM | 1.1% of 370,000 active | AID 652010 | HEK293T StAR-luciferase reporter, SF-1/DAX-1 repression relief;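 active means inhibition above the mean over all tested compounds plus 3 SD, cut at about 3.6% in these data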;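 further: 0% = DAX-1 cells with DMSO and 100% = cells lacking DAX-1 with DMSO; higher inhibition means more luminescence from relief of DAX-1 repression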
GASC-1 inh: human JMJD2C demethylase inhibition. Q9H3R0. GST-JMJD2C(1-420) H3K9me3 demethylation, DELFIA europium. inhibition, % at 2.35 µM. 0.069% of 330,000 active;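 active means more than half of a compound's replicate wells show inhibition beyond 50%, single wells judged on their own value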;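 further: signal counts dimethyl H3K9 product captured on neutravidin plate; 0% = median of DMSO wells and 100% = 0.3 times that DMSO median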
DAX1 inh confirm: NR0B1 (human) inhibition, confirmation; shares compounds with DAX1 inh-2; HEK293T StAR-promoter luciferase reporter, SF-1/DAX-1 repression; inhibition, % at 6.8 µM; 87% of 2,400 active;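 active means inhibition above the average of every tested compound plus 3 SD, cut at about 3.8% in these data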;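 further: 0% = DAX-1 cells with DMSO and 100% = no DAX-1 control cells with DMSO; active compounds raise luminescence by relieving repression of the StAR reporter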
SF1 mutant ctr: counter-screen for DAX1 inhibitors: nonselective inhibitors with SF-1 AF2 mutant; shares compounds with DAX1 inh-2; HEK293 StAR-luciferase, luminescence; inhibition, % at 6.8 µM; 78% of 2,400 active;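 active means inhibition above the mean of all tested compounds plus 3 SD, cut at about 3% in these data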;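 further: 0% = DAX-1 transfected cells with DMSO and 100% = cells without DAX-1 with DMSO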
SMARCA2 conf: confirmation of SMARCA2 (BRM) function activators | shares compounds with SMARCA2 act | MG213 cells, MMTV-luciferase with dexamethasone, luminescence, overnight; MG213 cells expressing E1A, Rb sequestered; DMSO wells 0%, reference activator 100% | activation, % at 9.1 µM | 30% of 3,500 active | AID 652260;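 active means activation above its plate's cutoff, the mean activation of tested wells plus 3 SD, cut at about 7.9% in these data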
VP16 Luc act: activates GAL4-VP16 luciferase, flagging SMARCA2 activator hits; shares compounds with SMARCA2 act; 41% of 3,500 active; activation, % at 9.1 µM; HEK293 GAL4-VP16 pG5luc reporter, luciferase luminescence; scaled: DMSO wells 0%, SAHA wells 100%;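 active means activation above the solvent-only control well mean plus 3 SD, averaged across control plates, cut at about 5.2% in these data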
* = called active by the depositor; . = no result shown; ! = not active in a repeat. In the library only some 3.2% were active in any assay of this set; here they are far more common.

SMILES	NR2E3 ag-1	DAX1 inh-1	NR2E3 ag-2	SMARCA2 act	DAX1 inh-2	GASC-1 inh	SMARCA2 conf	VP16 Luc act	others
CCn1c(SCc2ccccc2Cl)nnc1-c1ccccc1OC	.	.	.	-6	-1	.	.	.
COc1ccccc1-c1ccc(Nc2cccc(C(C)=O)c2)nn1	1	1	-17	5	0	-14	.	.
CN=C1S/C(=C\c2ccc(O)c(OC)c2)C(=O)N1C	0	.	-121	8.9*	1	-2	7	14*
Cc1c[nH]c2cccc(-c3ccccc3)c12	.	.	.	-4	0	.	.	.
Cc1ccc(NC(=S)N/C(=N/S(=O)(=O)c2ccccc2)c2ccccc2)cc1	0	3	-125	9.7*!	5.6*!	-3	6	5.8*	DAX1 inh confirm=3;SF1 mutant ctr=3
O=c1cc(-c2ccc(O)c(O)c2)oc2ccc3ccccc3c12	.	-4	-2	8.2*	8.4*	.	-7	5.2*	DAX1 inh confirm=1;SF1 mutant ctr=-5
COc1ccc(CNC(=O)c2ccc(C(C)C)cc2)cc1	2	2	-74	11*	6.8*	-1	7	17*	DAX1 inh confirm=7.6*;SF1 mutant ctr=5.7*
COC(=O)c1cc(Cl)nc2ccccc12	1	0	11	-3	0	-4	.	.
O=C1c2ccccc2C(=O)N1CCOc1ccccc1Br	0	2	-62	4	4.8*	34	.	.	DAX1 inh confirm=4.3*;SF1 mutant ctr=1
Cc1cc(C)nc(NC(=O)/C=C/c2ccc3c(c2)OCO3)c1	-2	1	-138	11*	4.2*	2	9.9*	8.4*
Cc1cc(N/N=C/c2ccccc2O)nc(-c2ccccc2O)n1	2	-1	-29	-2	0	14	.	.
CCc1nnc(NC(=O)CSc2ccc(-c3ccc(C)cc3)nn2)s1	0	0	-20	3	2	-2	.	.
N#Cc1ccccc1N1CCN(C(=O)C2CCN(c3ncnc4c3sc3cccc(F)c34)CC2)CC1	.	.	.	-7	-4	.	.	.
Nn1c(SCC(=O)NC2CCCCC2)nnc1-c1cc(-c2ccccc2)n[nH]1	.	.	.	-2	-1	.	.	.
COc1ccc(-c2nc3ccccc3s2)cc1	.	-2	-206	3	6.1*	.	.	.	DAX1 inh confirm=14*;SF1 mutant ctr=3.6*
O=c1cc(-c2ccccc2)oc2cc(O)cc(O)c12	0	2	-36	8.5*	5.7*	20	3	7.5*	DAX1 inh confirm=9.2*;SF1 mutant ctr=2
OC[C@H]1O[C@@H](c2nc(-c3nc(-c4ccc(F)cc4)no3)cs2)[C@H](O)[C@@H]1O	.	.	-145	0	9.8*	.	.	.	DAX1 inh confirm=13*;SF1 mutant ctr=7.2*
CN(C)C(=O)CSc1cccc2cccnc12	1	0	17	12*	-1	-1	-12	2
CCCCCCCCN1C(=O)[C@@H](CC(=O)NCCCN2CCCC2=O)C[C@@]2(C(=O)OC)C1=C[C@H](COCc1ccccc1)O[C@@H]2C	.	.	.	-1	-1	.	.	.
CC(C)(C)SCCNC(=O)COc1ccc(Cl)cc1	3	0	-7	1	0	17	.	.
Oc1ccc(/C=N/Nc2ccnc3cc(Cl)ccc23)c(O)c1	1	-1	-46	15*	-1	6	18*	2
Cc1ccc(NC(=O)c2ccc([N+](=O)[O-])o2)cc1S(=O)(=O)N1CCOCC1	2	.	16	17*	-3	-13	14*	2
COCCCNc1ccn2nc(-c3cccc(Cl)c3)cc2n1	.	.	-121	3	5.3*	.	.	.	DAX1 inh confirm=13*;SF1 mutant ctr=4.8*
Cc1cc(C(=O)N2CCC2(C)C(=O)NS(=O)(=O)c2cccc(Cl)c2)nn1C (stereo not drawn)	.	.	-56	8.1*	0	.	3	0
Cc1ccc(NC(=O)COc2ccc3oc4c(c3c2)CCCC4)nc1	0	-1	-38	1	-1	4	.	.
SMILES	NR2E3 ag-1	DAX1 inh-1	NR2E3 ag-2	SMARCA2 act	DAX1 inh-2	GASC-1 inh	SMARCA2 conf	VP16 Luc act	others
Cc1cc(Cl)ccc1NC(=O)c1ccc2c(c1)OCO2	0	3	-74	0	1	0	.	.
CSc1ccc(/C=C/C(=O)NC(=O)c2ccccc2O)cc1	-1	1	-20	1	4.9*	7	.	.	DAX1 inh confirm=8.8*;SF1 mutant ctr=5.8*
COc1ccc(CN(C)C(=O)c2ccc(COc3ccccc3)cc2)c(OC)c1	1	0	-14	-4	-1	-1	.	.
Nc1ccc2c(c1)C(=O)c1ccccc1C2=O	1	2	-70	12*	10*	6	9.1*	9.0*	DAX1 inh confirm=7.2*;SF1 mutant ctr=5.0*
O=C(NCC1CCCO1)c1ccc(-c2ccccc2Cl)o1 (stereo not drawn)	-3	2	-108	2	7.3*	0	.	.	DAX1 inh confirm=11*;SF1 mutant ctr=6.0*
Cc1occc1-c1nnc(SCC(=O)Nc2ccc3ncccc3c2)n1-c1ccccc1	.	.	.	1	-1	.	.	.
Brc1ccc(-c2nnc(-c3ccccc3Br)o2)cc1	4	0	-62	8.4*	2	1	6	13*
Cn1c(=O)c(/C=C/c2ccc(F)cc2)nc2ccccc21	.	1	-63	-1	1	-11	.	.
C=C(C)C(=O)Oc1ccc(N=Nc2ccc(C)cc2)ccc1=O	.	.	-105	19*	1	.	-1	9.1*
COc1ccc(NC(=O)CSc2nc(C)cc(=O)[nH]2)cc1OC	.	.	.	-5	0	.	.	.
O=C(Nc1ccc(N2CCCC2)cc1)c1cccc(F)c1	-2	3	-120	2	4.6*	-13	.	.	DAX1 inh confirm=10*;SF1 mutant ctr=2
CCCCN(CC)CCNC(=O)c1cc2c(=O)n(C)c3ccccc3c2n1C	2	3	3	1	2	0	.	.
O=c1cc(-c2ccc(O)c(O)c2)oc2cc(O[C@@H]3O[C@H](CO)[C@@H](O)[C@H](O)[C@H]3O)cc(O)c12	.	2	-24	.	.	-5	.	.

Bioassay records (PubChem BioAssay)
